Data published in ChEMBL document CHEMBL3525967, “In vitro glucuronidation of the antibacterial triclocarban and its oxidative metabolites” (Drug Metab Dispos, 2012).

How the values were obtained:
Liver microsome = experiment: Intrinsic clearance in Sprague-Dawley rat liver microsomes after 30 mins by LC-ESI-MS analysis; format: ADME; details: 0.5 h
How it was run: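 2'-OH-TCC at 0.2, 0.5, 1, 2, 3, 5, 10 and 50 µM incubated with liver microsomes (alamethicin, MgCl2, saccharolactone, UDPGA; 37 °C), sampled at 5, 10, 15 and 30 min. Samples ≥5 µM diluted 1:9 in ACN; LC-ESI-MS. KM and vmax fitted from rate vs concentration; intrinsic clearance derived from these; mean and SD of three.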

[1] = molecular target: T1, UDP-glucuronosyltransferase 1A3 (Homo sapiens, UniProt P35503); experiment: Drug metabolism assessed as human UGT1A3-mediated N'-glucuronide-triclocarban formation expressed in baculovirus infected insect sf9 cells incubated for 5 mins prior to UDPGA addition measured after 5 to 30 mins by LC-UV analysis; format: ADME
T1 sequence (P35503 whole entry): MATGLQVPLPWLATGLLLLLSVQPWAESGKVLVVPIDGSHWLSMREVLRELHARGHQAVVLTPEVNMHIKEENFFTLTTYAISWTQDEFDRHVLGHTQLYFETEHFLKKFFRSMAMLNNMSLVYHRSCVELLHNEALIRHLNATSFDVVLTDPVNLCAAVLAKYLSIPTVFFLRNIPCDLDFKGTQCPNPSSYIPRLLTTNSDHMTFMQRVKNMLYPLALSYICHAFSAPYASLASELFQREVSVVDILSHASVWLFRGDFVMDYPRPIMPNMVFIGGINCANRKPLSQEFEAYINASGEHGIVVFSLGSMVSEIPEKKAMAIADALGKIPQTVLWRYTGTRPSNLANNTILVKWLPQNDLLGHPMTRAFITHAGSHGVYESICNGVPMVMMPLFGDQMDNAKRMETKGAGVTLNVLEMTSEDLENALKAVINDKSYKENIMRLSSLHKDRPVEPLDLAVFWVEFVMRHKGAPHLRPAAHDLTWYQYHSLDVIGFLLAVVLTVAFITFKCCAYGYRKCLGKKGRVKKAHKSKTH
How it was run: (§1)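 Microsomes or UGT Supersomes (5 µg protein) were held 15 min on ice with alamethicin in 100 mM potassium phosphate pH 7.4. TCC was added at 10 µM (2% DMSO) with 10 mM MgCl2 and 10 mM saccharolactone, pre-warmed 5 min at 37 °C, then started with UDPGA. Samples at 5, 10, 15 and 30 min were quenched in ACN. Product was read by LC-UV at 265 nm; rate came from regression over time, three incubations.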

[2] = Drug metabolism in cynomolgus monkey liver microsomes assessed as N-glucuronide-triclocarban formation incubated for 5 mins prior to UDPGA addition measured after 5 to 30 mins by LC-UV analysis; format: ADME, Macaca fascicularis; how it was run: as §1
[3] = molecular target: T2, UDP-glucuronosyltransferase 2B7 (Homo sapiens, UniProt P16662); experiment: Drug metabolism assessed as human UGT2B7-mediated N-glucuronide-triclocarban formation expressed in baculovirus infected insect sf9 cells incubated for 5 mins prior to UDPGA addition measured after 5 to 30 mins by LC-UV analysis; format: ADME; how it was run: as §1
T2 sequence (P16662 whole entry): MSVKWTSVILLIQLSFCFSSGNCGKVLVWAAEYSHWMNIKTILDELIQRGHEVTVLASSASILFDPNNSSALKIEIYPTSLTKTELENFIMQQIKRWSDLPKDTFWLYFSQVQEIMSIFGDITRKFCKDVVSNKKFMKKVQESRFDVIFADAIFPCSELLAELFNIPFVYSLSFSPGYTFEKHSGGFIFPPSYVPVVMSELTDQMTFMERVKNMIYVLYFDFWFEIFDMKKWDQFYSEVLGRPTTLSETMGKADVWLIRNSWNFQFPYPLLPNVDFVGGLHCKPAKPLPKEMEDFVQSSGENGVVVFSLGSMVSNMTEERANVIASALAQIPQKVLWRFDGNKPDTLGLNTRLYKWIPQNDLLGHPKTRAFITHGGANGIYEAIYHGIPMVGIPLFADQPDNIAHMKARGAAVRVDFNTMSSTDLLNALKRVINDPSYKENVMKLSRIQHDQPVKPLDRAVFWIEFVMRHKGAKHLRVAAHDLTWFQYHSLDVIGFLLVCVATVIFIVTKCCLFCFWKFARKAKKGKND

[4] = Drug excretion in Swiss webster mouse urine assessed as N-glucuronide-triclocarban formation at 5 mg/kg, po by LC-MS analysis; format: ADME, organism-based; design: dose 5 mg/kg, route oral; details: in vivo
How it was run: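 Mice were housed two per metabolic cage, with blank urine collected over the 24 h before dosing. TCC was given by oral gavage as a 1 mg/mL solution in 20/80 DMSO/PEG400 (v/v) at 5 mg/kg. Urine was collected at 0-24 h and 24-48 h and analysed by online LC-MS. Values are the mean of two independent experiments.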

CLH (Liver microsome) [µL/min/mg] | Compound | Drug metabolism [1] | Drug metabolism [2] | Drug metabolism [3] | Drug excretion [4]
2860 | O=C(Nc1ccc(Cl)c(Cl)c1)Nc1ccc(Cl)cc1O | – | – | – | –
– | O=C(Nc1ccc(Cl)cc1)Nc1ccc(Cl)c(Cl)c1 [TRICLOCARBAN] | metabolite_not_detected | metabolite_not_detected | metabolite_not_detected | metabolite_detected
